Measurements reported in ChEMBL document CHEMBL4411315, “Discovery of Novel Dual Histone Deacetylase and Mammalian Target of Rapamycin Target Inhibitors as a Promising Strategy for Cancer Therapy” (J Med Chem, 2019).
The source made the active and inactive calls. The rule behind the calls is not given here.

How the values were obtained:
[1] = molecular target: Histone deacetylase 3 (Homo sapiens, UniProt O15379); assay: Inhibition of recombinant full length HDAC3 (unknown origin) using Ac-peptide-AMC as substrate preincubated for 15 mins followed by substrate addition and measured after 1 hr by fluorescence assay
Sequence of Histone deacetylase 3 (O15379 whole entry): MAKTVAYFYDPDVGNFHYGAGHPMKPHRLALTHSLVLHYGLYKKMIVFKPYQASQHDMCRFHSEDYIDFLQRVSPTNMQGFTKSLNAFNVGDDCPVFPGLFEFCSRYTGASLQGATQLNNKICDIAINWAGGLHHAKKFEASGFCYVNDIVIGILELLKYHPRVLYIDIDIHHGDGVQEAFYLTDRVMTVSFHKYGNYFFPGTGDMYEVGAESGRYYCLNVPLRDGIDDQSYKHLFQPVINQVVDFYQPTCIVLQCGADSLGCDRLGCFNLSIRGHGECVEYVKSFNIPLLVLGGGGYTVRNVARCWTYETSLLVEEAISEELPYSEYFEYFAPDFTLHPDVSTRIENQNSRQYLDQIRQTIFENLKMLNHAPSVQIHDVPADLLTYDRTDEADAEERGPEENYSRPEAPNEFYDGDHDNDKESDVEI

[2] = molecular target: Histone deacetylase 8 (Homo sapiens, UniProt Q9BY41); assay: Inhibition of recombinant full length C-terminal His-tagged human HDAC8 expressed in baculovirus expression system using Ac-peptide-AMC as substrate preincubated for 15 mins followed by substrate addition and measured after 1 hr by fluorescence assay
Sequence of Histone deacetylase 8 (Q9BY41 whole entry): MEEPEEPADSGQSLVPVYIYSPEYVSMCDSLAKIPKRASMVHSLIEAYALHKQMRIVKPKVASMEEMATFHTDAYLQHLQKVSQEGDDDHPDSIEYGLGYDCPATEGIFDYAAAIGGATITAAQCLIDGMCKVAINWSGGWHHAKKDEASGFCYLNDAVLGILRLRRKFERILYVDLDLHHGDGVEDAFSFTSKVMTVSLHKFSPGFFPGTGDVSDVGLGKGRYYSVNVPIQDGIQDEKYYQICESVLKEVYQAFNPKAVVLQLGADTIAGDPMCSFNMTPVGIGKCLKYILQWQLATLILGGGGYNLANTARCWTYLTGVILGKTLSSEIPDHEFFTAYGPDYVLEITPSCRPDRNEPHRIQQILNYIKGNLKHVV

[3] = molecular target: Protein deacetylase HDAC6 (Homo sapiens, UniProt Q9UBN7); assay: Inhibition of recombinant full length HDAC6 (unknown origin) using Ac-peptide-AMC as substrate preincubated for 15 mins followed by substrate addition and measured after 1 hr by fluorescence assay
Sequence of Protein deacetylase HDAC6 (Q9UBN7 whole entry): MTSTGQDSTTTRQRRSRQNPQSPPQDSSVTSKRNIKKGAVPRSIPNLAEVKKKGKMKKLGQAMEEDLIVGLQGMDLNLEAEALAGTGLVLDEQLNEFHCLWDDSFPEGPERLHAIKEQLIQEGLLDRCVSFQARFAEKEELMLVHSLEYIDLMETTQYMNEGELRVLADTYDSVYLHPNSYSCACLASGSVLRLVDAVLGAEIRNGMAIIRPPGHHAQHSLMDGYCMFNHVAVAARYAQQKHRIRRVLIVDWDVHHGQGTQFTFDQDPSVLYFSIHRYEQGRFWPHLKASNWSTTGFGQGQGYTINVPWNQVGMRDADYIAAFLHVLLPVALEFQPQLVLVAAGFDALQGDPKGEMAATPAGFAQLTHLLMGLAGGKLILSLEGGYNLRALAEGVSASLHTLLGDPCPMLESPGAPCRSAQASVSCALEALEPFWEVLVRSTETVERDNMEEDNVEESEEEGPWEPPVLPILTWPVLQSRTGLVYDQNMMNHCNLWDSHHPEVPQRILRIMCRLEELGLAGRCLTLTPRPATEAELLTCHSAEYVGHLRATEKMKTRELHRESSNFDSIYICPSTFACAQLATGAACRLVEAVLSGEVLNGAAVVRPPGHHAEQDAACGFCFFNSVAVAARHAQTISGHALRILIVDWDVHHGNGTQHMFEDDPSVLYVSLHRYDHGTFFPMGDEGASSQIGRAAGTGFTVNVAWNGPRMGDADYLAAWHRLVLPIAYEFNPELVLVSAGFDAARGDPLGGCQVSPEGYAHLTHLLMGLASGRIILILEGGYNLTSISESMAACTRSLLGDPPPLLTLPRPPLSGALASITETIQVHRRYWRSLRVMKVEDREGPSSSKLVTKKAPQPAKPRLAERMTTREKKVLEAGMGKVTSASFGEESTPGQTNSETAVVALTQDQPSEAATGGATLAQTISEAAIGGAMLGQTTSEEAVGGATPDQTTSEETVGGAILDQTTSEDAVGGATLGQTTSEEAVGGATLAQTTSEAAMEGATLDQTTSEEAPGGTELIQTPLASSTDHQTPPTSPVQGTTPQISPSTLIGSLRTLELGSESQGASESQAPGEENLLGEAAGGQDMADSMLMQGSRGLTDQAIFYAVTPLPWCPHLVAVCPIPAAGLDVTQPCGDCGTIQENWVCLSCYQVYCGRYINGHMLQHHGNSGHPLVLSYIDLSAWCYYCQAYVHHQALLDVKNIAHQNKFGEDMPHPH

[4] = molecular target: Polyamine deacetylase HDAC10 (Homo sapiens, UniProt Q969S8); assay: Inhibition of recombinant full length N-terminal FLAG-tagged human HDAC10 expressed in baculovirus infected sf9 cells using Ac-peptide-AMC as substrate preincubated for 15 mins followed by substrate addition and measured after 1 hr by fluorescence assay
Sequence of Polyamine deacetylase HDAC10 (Q969S8 whole entry): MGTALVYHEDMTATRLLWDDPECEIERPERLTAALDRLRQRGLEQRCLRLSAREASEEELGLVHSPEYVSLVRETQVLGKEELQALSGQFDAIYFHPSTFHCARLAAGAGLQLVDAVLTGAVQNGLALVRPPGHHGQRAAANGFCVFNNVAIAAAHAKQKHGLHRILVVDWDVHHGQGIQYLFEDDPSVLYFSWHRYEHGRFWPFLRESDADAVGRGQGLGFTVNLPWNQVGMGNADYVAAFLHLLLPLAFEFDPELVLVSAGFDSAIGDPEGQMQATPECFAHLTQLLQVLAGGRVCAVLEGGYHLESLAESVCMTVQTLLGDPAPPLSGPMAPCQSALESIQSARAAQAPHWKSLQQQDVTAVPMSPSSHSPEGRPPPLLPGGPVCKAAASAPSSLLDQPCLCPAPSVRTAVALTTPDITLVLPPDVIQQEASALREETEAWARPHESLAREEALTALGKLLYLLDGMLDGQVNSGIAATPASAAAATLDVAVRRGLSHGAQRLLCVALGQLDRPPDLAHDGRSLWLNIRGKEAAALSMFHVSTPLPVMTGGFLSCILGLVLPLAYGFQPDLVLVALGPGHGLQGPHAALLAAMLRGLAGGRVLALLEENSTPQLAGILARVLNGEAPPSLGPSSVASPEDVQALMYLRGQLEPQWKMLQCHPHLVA

[5] = molecular target: Histone deacetylase 5 (Homo sapiens, UniProt Q9UQL6); assay: Inhibition of recombinant full length N-terminal GST-tagged human HDAC5 expressed in baculovirus expression system using Ac-peptide-AMC as substrate preincubated for 15 mins followed by substrate addition and measured after 1 hr by fluorescence assay
Sequence of Histone deacetylase 5 (Q9UQL6 whole entry): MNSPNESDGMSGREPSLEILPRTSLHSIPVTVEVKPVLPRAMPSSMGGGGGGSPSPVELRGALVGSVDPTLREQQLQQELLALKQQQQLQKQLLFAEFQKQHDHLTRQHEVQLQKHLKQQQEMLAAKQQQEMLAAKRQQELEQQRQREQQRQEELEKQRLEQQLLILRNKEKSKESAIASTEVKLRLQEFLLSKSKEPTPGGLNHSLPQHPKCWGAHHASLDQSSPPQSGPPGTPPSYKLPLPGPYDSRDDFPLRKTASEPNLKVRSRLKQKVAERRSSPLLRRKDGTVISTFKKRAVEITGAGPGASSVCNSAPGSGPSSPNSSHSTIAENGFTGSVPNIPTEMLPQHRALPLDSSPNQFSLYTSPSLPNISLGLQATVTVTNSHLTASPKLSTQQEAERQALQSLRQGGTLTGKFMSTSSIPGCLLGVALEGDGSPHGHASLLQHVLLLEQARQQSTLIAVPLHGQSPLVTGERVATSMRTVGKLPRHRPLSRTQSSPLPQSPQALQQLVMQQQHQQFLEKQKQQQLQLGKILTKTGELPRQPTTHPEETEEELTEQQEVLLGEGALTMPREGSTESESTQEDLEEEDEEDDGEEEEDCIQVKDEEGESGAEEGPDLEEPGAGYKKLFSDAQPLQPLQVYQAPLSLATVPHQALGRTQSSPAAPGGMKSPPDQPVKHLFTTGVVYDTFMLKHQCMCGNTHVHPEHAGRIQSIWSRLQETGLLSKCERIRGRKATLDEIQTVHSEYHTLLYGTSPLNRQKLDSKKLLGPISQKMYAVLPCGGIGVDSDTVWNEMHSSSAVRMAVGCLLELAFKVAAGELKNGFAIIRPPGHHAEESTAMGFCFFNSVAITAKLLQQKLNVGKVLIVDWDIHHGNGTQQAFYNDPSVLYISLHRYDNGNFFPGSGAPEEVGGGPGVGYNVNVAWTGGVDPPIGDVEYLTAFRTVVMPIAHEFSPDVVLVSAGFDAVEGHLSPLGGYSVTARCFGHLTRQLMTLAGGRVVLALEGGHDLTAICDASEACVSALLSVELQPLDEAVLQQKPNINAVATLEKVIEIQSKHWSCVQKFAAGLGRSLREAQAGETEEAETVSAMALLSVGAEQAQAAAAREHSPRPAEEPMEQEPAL

[6] = test system: OCI-AML2; assay: Antiproliferative activity against human OCI-AML2 cells after 72 hrs by MTT assay; format: functional, cell-based; settings: OCI-AML2, 72 h
[7] = molecular target: PI3-kinase p110-alpha/p85-alpha (Homo sapiens) (UniProt P27986+P42336); assay: Inhibition of recombinant human full length N-terminal His-tagged/untagged p110alpha/p85alpha expressed in baculovirus expression system at 1000 nM using PIP2 as substrate after 1 hr by Kinase-Glo reagent-based assay relative to control
Summary of the method: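 PI3Kα (p110α/p85α) incubated with PIP2 substrate and ATP in kinase buffer for 1 h at room temperature. Kinase-Glo reagent was then added for 15 min before luminescence read-out. Inhibition rate at 100 or 1000 nM is the mean of at least two experiments.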

[8] = test system: MV4-11; assay: Cell cycle arrest in human MV4-11 cells assessed as accumulation at G2/M phase at 5 nM after 24 hrs by propidium iodide/RNase staining-based FACS analysis (reference value: 18.79%); format: functional
[9] = test system: MV4-11; assay: Cell cycle arrest in human MV4-11 cells assessed as accumulation at S phase at 5 nM after 24 hrs by propidium iodide/RNase staining-based FACS analysis (reference value: 36.42%); format: functional
[10] = test system: MM1.S; assay: Cell cycle arrest in human MM1S cells assessed as accumulation at G0/G1 phase at 1.25 nM after 24 hrs by propidium iodide/RNase staining-based FACS analysis (reference value: 49.22%); format: functional
[11] = test system: MM1.S; assay: Cell cycle arrest in human MM1S cells assessed as accumulation at S phase at 1.25 nM after 24 hrs by propidium iodide/RNase staining-based FACS analysis (reference value: 24.49%); format: functional
[12] = test system: MM1.S; assay: Cell cycle arrest in human MM1S cells assessed as accumulation at G2/M phase at 5 nM after 24 hrs by propidium iodide/RNase staining-based FACS analysis (reference value: 26.29%); format: functional
[13] = test system: MM1.S; assay: Cell cycle arrest in human MM1S cells assessed as accumulation at S phase at 10 nM after 24 hrs by propidium iodide/RNase staining-based FACS analysis (reference value: 24.49%); format: functional
[14] = test system: MV4-11; assay: Induction of apoptosis in human MV4-11 cells assessed as viable cells at 20 nM after 48 hrs by Annexin V-FITC/propidium iodide staining-based flow cytometric analysis (reference value: 84.1%); format: functional; settings: MV4-11, 48 h, read-out: Activity
[15] = test system: MV4-11; assay: Induction of apoptosis in human MV4-11 cells assessed as late apoptotic cells at 40 nM after 48 hrs by Annexin V-FITC/propidium iodide staining-based flow cytometric analysis (reference value: 5.03%); format: functional
[16] = test system: MV4-11; assay: Induction of apoptosis in human MV4-11 cells assessed as viable cells at 40 nM after 48 hrs by Annexin V-FITC/propidium iodide staining-based flow cytometric analysis (reference value: 84.1%); format: functional; settings: MV4-11, 48 h, read-out: Activity
[17] = test system: MV4-11; assay: Induction of apoptosis in human MV4-11 cells assessed as necrotic cells at 80 nM after 48 hrs by Annexin V-FITC/propidium iodide staining-based flow cytometric analysis (reference value: 0.17%); format: functional
[18] = test system: MV4-11; assay: Induction of apoptosis in human MV4-11 cells assessed as necrotic cells at 320 nM after 48 hrs by Annexin V-FITC/propidium iodide staining-based flow cytometric analysis (reference value: 0.17%); format: functional
[19] = test system: MM1.S; assay: Induction of apoptosis in human MM1S cells assessed as late apoptotic cells at 40 nM after 48 hrs by Annexin V-FITC/propidium iodide staining-based flow cytometric analysis (reference value: 0.42%); format: functional
[20] = test system: MM1.S; assay: Induction of apoptosis in human MM1S cells assessed as late apoptotic cells at 160 nM after 48 hrs by Annexin V-FITC/propidium iodide staining-based flow cytometric analysis (reference value: 0.42%); format: functional
[21] = test system: MM1.S; assay: Induction of apoptosis in human MM1S cells assessed as viable cells at 160 nM after 48 hrs by Annexin V-FITC/propidium iodide staining-based flow cytometric analysis (reference value: 98.9%); format: functional; settings: read-out: Activity
[22] = test system: MM1.S; assay: Induction of apoptosis in human MM1S cells assessed as necrotic cells at 320 nM after 48 hrs by Annexin V-FITC/propidium iodide staining-based flow cytometric analysis (reference value: 0.32%); format: functional
[23] = test system: MM1.S; assay: Antitumor activity against human MM1S cells xenografted in NOD/SCID mouse assessed as tumor growth inhibition at 20 mg/kg, iv administered every 2 days for 5 days and measured every 2 days post last dose by caliper method relative to control; format: functional; settings: read-out: TGI
Summary of the method: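 MM1S xenografts were made with 10^7 cells in 100 μL serum-free RPMI 1640, injected s.c. into the right flank of female NOD/SCID mice aged 5-6 weeks. Mice were randomized at 100-200 mm3, 6 per group. Dosing was i.v. every 2 days in saline with 2.5% DMSO and 10% cyclodextrin at pH 9. Tumours were measured by caliper every 2 days (volume = length × width² × 0.5) and weighed at the end.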

[24] = Toxicity against NOD/SCID mouse xenografted with human MM1S cells assessed as mouse survival at 20 mg/kg, iv administered every 2 days for 5 days; format: organism-based; settings: in vivo
Summary of the method: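 Female NOD/SCID mice, 5-6 weeks old, received 10^7 MM1S cells in 100 μL serum-free RPMI 1640 s.c. into the right flank. At 100-200 mm3 tumours they were randomised, 6 mice per group. Tumours were measured by caliper every 2 days. At the end, tumours were excised and weighed. Survivors are reported per group.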

[25] = molecular target: Serine/threonine-protein kinase mTOR (Homo sapiens, UniProt P42345); assay: Inhibition of human recombinant mTOR expressed in mammalian expression system assessed as residual activity at 1 uM
Summary of the method: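 Radiometric kinase panel (99 kinases) run at 1 μM inhibitor in duplicate with [γ-33P]ATP, kinase-specific buffer and substrate at room temperature. The reaction was started with Mg/ATP and stopped with 0.5% phosphoric acid, then spotted on P30 filtermat, washed and scintillation counted. Results are expressed as % remaining activity versus DMSO control.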

## C[C@@H]1CN(C(=O)Nc2ccc(-c3nc(N4CCOCC4)c4cnn(CCCCCCC(=O)NO)c4n3)cc2)CCO1
[1]
  IC50: 1.47 nM
[2]
  IC50: 1.28 nM
[3]
  IC50: 1.8 nM
[4]
  IC50: 0.58 nM
[5]
  IC50: > 1000 nM
[6]
  IC50: 9.01 nM
[7]
  inhibition: 57.3%
[8]
  Activity: 13.99%
[9]
  Activity: 21.32%
[10]
  Activity: 53.85%
[11]
  Activity: 22.05%
[12]
  Activity: 24.4%
[13]
  Activity: 12.6%
[14]
  viability at 0.02 µM: 20.6%
[15]
  Activity: 57.6%
[16]
  viability at 0.04 µM: 2.99%
[17]
  Activity: 1.86%
[18]
  Activity: 1.62%
[19]
  Activity: 23%
[20]
  Activity: 63.3%
[21]
  viability at 0.16 µM: 13.8%
[22]
  Activity: 2.2%
[23]
  inhibition in vivo at 20 mg/kg: 72.5%
[24]
  Activity: Non-Toxic
[25]
  inhibition: Active
